Results on 5 molecules are retold here after ChEMBL document CHEMBL1124401, “1-(2,3-Dideoxy-beta-D-glycero-pent-2-enofuranosyl)thymine. A highly potent and selective anti-HIV agent” (J Med Chem, 1989).

Data set [1] deals with Human immunodeficiency virus. As to the kind of experiment: The inhibition of compound was determined by reverse transcriptase assay using RNA as template. It is filed as functional. In a few lines: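 HIV reverse transcriptase assay with poly(rA):oligo(dT) as RNA template/primer. Various triphosphate concentrations were tested, and Ki was derived from Dixon plots.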
For data set [2], the system named is Human immunodeficiency virus. As to the kind of experiment: The inhibition of compound was determined by reverse transcriptase assay using DNA as template. The class given is functional. In short, it runs like this: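 HIV reverse transcriptase assay (DNA-dependent DNA polymerase activity) with poly(dA):oligo(dT) as DNA template/primer. Various triphosphate concentrations were tested, and Ki was derived from Dixon plots.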

For data set [3], the system named is CCRF-CEM. The data set is described as follows: Cellular toxicity was measured in CEM cells after 8 days by using a [3H]- thymidine uptake assay. It is filed as cell-based. Conditions: human, 192 h, read-out: TCID50. In short, it runs like this:
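Uninfected CEM cells treated with various compound concentrations for 8 days; cytotoxicity read by [3H]thymidine uptake and expressed as 50% tissue culture inhibitory dose (TCID50).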

Data set [4] in a line: The 50% inhibitory concentration expresses cellular toxicity measured against normal human erythrocyte progenitor cells (BFU-E). Particulars: read-out: ID50 (the source's name).
Data set [5] in a line: The 50% inhibitory concentration expresses cellular toxicity measured against normal human granulocyte-monocyte cells.
Data set [6] has as its system CCRF-CEM. The data set is described as follows: In vitro antiviral test was performed on HIV(LAV strain) infected CEM cells. The class given is functional. Conditions: Homo sapiens, read-out: ID50 (the source's name). In a few lines:
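CEM-F cells infected with about 30 TCID50 of HIV (LAV strain), held 45 min at 37 °C, then given compound at various concentrations in culture medium and incubated 8 days. Virus expression read as p24 gag antigen in culture supernatant by sandwich/enzyme-capture ELISA. ID50 (μM) taken as the dose inhibiting 50% of virus expression.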

Data set [7] in a line: The 90% inhibitory concentration expresses cellular toxicity measured against normal human granulocyte-monocyte cells.
The test system of data set [8] is CCRF-CEM. The data set is described as follows: Cellular toxicity measured in CEM cells.
Data set [9] can be described thus: Cellular toxicity was measured in normal human granulocyte-monocyte progenitor cells (CFU-GM). Conditions: read-out: ID50 (the source's name).

Each structure is given as a SMILES string.

`Cc1cn([C@H]2CC[C@@H](COP(=O)(O)OP(=O)(O)OP(=O)(O)O)O2)c(=O)[nH]c1=O`: the values for the Ki in data set [1] and in data set [2] were 0.05 µM and 84 µM, respectively.

For `Cc1cn([C@H]2C=C[C@@H](COP(=O)(O)OP(=O)(O)OP(=O)(O)O)O2)c(=O)[nH]c1=O` [STAVUDINE TRIPHOSPHATE], the Ki in [1] stood at 0.032 µM; in data set [2], 70 µM.

Turning to `Cc1cn([C@H]2C=C[C@@H](CO)O2)c(=O)[nH]c1=O` [STAVUDINE], the CC50 in [3] was found to be 90 µM; in data set [4], 10 µM. For the same molecule, in [5], the ID50 came to 100 µM. Besides, the IC50 in [6] is 0.15 µM. In addition, the ID90 in data set [7] was > 100 µM.

Take `Cc1cn([C@H]2C[C@H](N=[N+]=[N-])[C@@H](COP(=O)(O)OP(=O)(O)OP(=O)(O)O)O2)c(=O)[nH]c1=O` [ZIDOVUDINE TRIPHOSPHATE]: the inhibition constant (Ki) in data set [1] worked out at 0.007 µM; in data set [2], 84 µM.

As to `Cc1cn([C@H]2C[C@H](N=[N+]=[N-])[C@@H](CO)O2)c(=O)[nH]c1=O` [ZIDOVUDINE], the CC50 was 6.7 µM in data set [4], 29 µM in [8] and 1 µM in data set [9]. Besides, the IC50 in [6] came to 0.1 µM. This molecule also had an ID90 in [7] of 20 µM.
